Active and inactive are the calls of the source. The calls are words filed in the database; no cut-off is given here.
Legend:
[1] = test system: HeLa; experiment: Upregulation of p21 mRNA expression in human HeLa cells at 4 uM after 48 hrs by RT-PCR analysis; type: functional, cell-based
Outline: (§1)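 HeLa cells were treated at 4 μM for 48 h before RNA isolation. cDNA was amplified by RT-PCR with gene-specific primers, using GAPDH as loading control. Products were run on 1% agarose gel with ethidium bromide, and band intensity was quantified by densitometry.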

[2] = test system: HeLa; experiment: Induction of senescence in human HeLa cells at 4 uM after 72 hrs by X-gal staining-based beta-galactosidase assay; type: functional, cell-based
Outline: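 HeLa cells in chamber slides were treated at 4 μM for 72 h. They were fixed in 3% paraformaldehyde and then in methanol at 4 °C. Staining used X-gal in sodium phosphate buffer with ferro/ferricyanide, 1 mM MgCl₂ and citric acid for 24 h. Senescent cells were scored by microscopy as enlarged, flattened and blue.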

[3] = test system: HeLa; experiment: Downregulation of HDAC-2 mRNA expression in human HeLa cells at 4 uM after 48 hrs by RT-PCR analysis; type: functional, cell-based; outline: as §1
[4] = test system: HeLa; experiment: Downregulation of EZH2 mRNA expression in human HeLa cells at 4 uM after 48 hrs by RT-PCR analysis; type: functional, cell-based; outline: as §1
[5] = test system: HeLa; experiment: Upregulation of p53 mRNA expression in human HeLa cells at 4 uM after 48 hrs by RT-PCR analysis; type: functional, cell-based; outline: as §1
[6] = test system: HeLa; experiment: Downregulation of HDAC-1 mRNA expression in human HeLa cells at 4 uM after 48 hrs by RT-PCR analysis; type: functional, cell-based; outline: as §1
[7] = test system: HeLa; experiment: Change in HDAC-6 mRNA expression in human HeLa cells at 4 uM after 48 hrs by RT-PCR analysis; type: functional, cell-based; outline: as §1
[8] = test system: HeLa; experiment: Induction of human p16 promoter activity transfected in human HeLa cells at 4 uM after 48 hrs by luciferase-based luminescence assay; type: cell-based
Outline: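 A 1.4 kb human p16 promoter in pGL3-basic luciferase vector was co-transfected into HeLa with a β-gal plasmid. Cells were then treated at 4 μM for 48 h. Lysate luciferase luminescence was normalized to β-galactosidase as internal control.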

[9] = test system: HeLa; experiment: Downregulation of HDAC-5 mRNA expression in human HeLa cells at 4 uM after 48 hrs by RT-PCR analysis; type: functional, cell-based; outline: as §1
[10] = test system: HeLa; experiment: Change in HDAC-7 mRNA expression in human HeLa cells at 4 uM after 48 hrs by RT-PCR analysis; type: functional, cell-based; outline: as §1
[11] = test system: HeLa; experiment: Cell cycle arrest in human HeLa cells assessed as accumulation at S phase at 4 uM after 48 hrs by propidium iodide staining-based flow cytometric analysis (reference value: 7%); type: functional
[12] = test system: HeLa; experiment: Cell cycle arrest in human HeLa cells assessed as accumulation at G2/M phase at 4 uM after 48 hrs by propidium iodide staining-based flow cytometric analysis (reference value: 31%); type: functional
[13] = test system: HEK293; experiment: Selectivity index, ratio of IC50 for HEK cells to IC50 for human K562 cells; type: functional
Outline: (§2)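 Selectivity index is IC50 in normal HEK cells divided by IC50 in the cancer cell line.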

[14] = test system: HeLa; experiment: Cell cycle arrest in human HeLa cells assessed as accumulation at S phase at 8 uM after 48 hrs by propidium iodide staining-based flow cytometric analysis (reference value: 10%); type: functional
[15] = test system: K562; experiment: Cytotoxicity against human K562 cells after 72 hrs by MTT assay; type: functional, cell-based; settings: K562, 72 h
Outline: (§3)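 Cells were seeded at 1×10⁴ per well and preincubated 18 h at 37 °C, 5% CO₂. They were then exposed to 1–256 μM for 72 h with DMSO ≤0.25%. MTT was added for 2 h and formazan was solubilized in extraction buffer before reading OD at 570 nm. IC50 is mean ± SD of three independent experiments. HEK is the normal-cell line; cancer lines were grown in DMEM with 10% serum.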

[16] = test system: MCF7; experiment: Cytotoxicity against human MCF7 cells after 72 hrs by MTT assay; type: functional, cell-based; settings: MCF7, 72 h; outline: as §3
[17] = test system: HeLa; experiment: Cell cycle arrest in human HeLa cells assessed as accumulation at G0/G1 phase at 4 uM after 48 hrs by propidium iodide staining-based flow cytometric analysis (reference value: 62%); type: functional
[18] = test system: HeLa; experiment: Cell cycle arrest in human HeLa cells assessed as accumulation at G0 phase at 8 uM after 48 hrs by propidium iodide staining-based flow cytometric analysis (reference value: 3%); type: functional
[19] = Cytotoxicity against HEK cells after 72 hrs by MTT assay; type: cell-based; settings: Homo sapiens, HEK293, 72 h; outline: as §3
[20] = target: Histone deacetylase (HDAC1 and HDAC2) (Homo sapiens, UniProt Q13547+Q92769); experiment: Inhibition of HDAC1/2 in human HeLa cells using color de lys as substrate after 30 mins by colorimetric analysis; type: cell-based
Outline: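 HeLa cells were treated at 4 μM, with TSA as reference. Samples were then incubated 30 min with Color de Lys substrate and HDAC-1/2. Developer yields a yellow product, and absorbance was read at 405 nm.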

[21] = test system: HeLa; experiment: Cell cycle arrest in human HeLa cells assessed as accumulation at G2/M phase at 4 uM after 48 hrs by propidium iodide staining-based flow cytometric analysis (reference value: 19%)
[22] = test system: HEK293; experiment: Selectivity index, ratio of IC50 for HEK cells to IC50 for human MCF7 cells; type: functional; outline: as §2
[23] = test system: HeLa; experiment: Cytotoxicity against human HeLa cells after 72 hrs by MTT assay; type: functional, cell-based; outline: as §3
[24] = test system: HeLa; experiment: Selectivity index, ratio of IC50 for HEK cells to IC50 for human HeLa cells; type: functional; outline: as §2
[25] = test system: HeLa; experiment: Cell cycle arrest in human HeLa cells assessed as accumulation at G1 phase at 8 uM after 48 hrs by propidium iodide staining-based flow cytometric analysis (reference value: 68%); type: functional

| SMILES | Activity [1] | Activity [2] | Activity [3] | Activity [4] | Activity [5] | Activity [6] | Activity [7] | Activity [8] | Activity [9] | Activity [10] | Activity [11] [%] | Activity [12] [%] | Ratio IC50 [13] | Activity [14] [%] | IC50 [15] [µM] | IC50 [16] [µM] | Activity [17] [%] | Activity [18] [%] | IC50 [19] [µM] | IC50 [20] [µM] | other results |
| --- | --- | --- | --- | --- | --- | --- | --- | --- | --- | --- | --- | --- | --- | --- | --- | --- | --- | --- | --- | --- | --- |
| COc1cccc2c1C(=O)c1c(O)c3c(c(O)c1C2=O)C[C@@](O)(C(=O)CO)C[C@@H]3O[C@H]1C[C@H](N)[C@H](O)[C@H](C)O1 | Active | Active | Active | Active | Active | Active | inactive | Active | Active | inactive |  |  |  |  |  |  |  |  |  |  |  |
| O=c1c2ccccc2nc2n1Cc1cc3ccccc3nc1-2 [LUOTONIN A] | Active | Active | Active | Active | Active | Active | inactive | Active | Active | inactive | 5 | 20 | 2.01 | 5 | 28.8 | 9.28 | 75 | 5 | 58 | 6.4 | Activity [21]: 17%; Ratio IC50 [22]: 6.25; IC50 [23]: 5.94 µM; Ratio IC50 [24]: 9.76; Activity [25]: 72% |
| Cc1nc2ccccc2c(=O)n1-c1ccccc1Cn1cc(-c2ccccc2)nn1 | Active | Active | Active | Active | Active | Active | inactive | Active | Active | inactive | 6 | 18 | 12.69 | 6 | 20.2 | 8 | 76 | 7 | 256 | 2.96 | Activity [21]: 15%; Ratio IC50 [22]: 32; IC50 [23]: 5.94 µM; Ratio IC50 [24]: 43.09; Activity [25]: 72% |
